From paper PMC4502742 (Autophagy, 2015)
Non-standard residues stand in square brackets, D forms with d. No end group written: not given here. pS = N[C@@H](COP(=O)(O)O)C(=O)O

Assays:
[1] = system: B cells from MRL/lpr mice; assay: Internalization and colocalization in purified B cells, confocal microscopy; type: cell-based, mouse; settings: PBS-2% FCS
[2] = system: chaperone-mediated autophagy (CMA) in NIH3T3 cells; assay: CMA activity, KFERQ-PA-mCherry1 reporter; type: cell-based, mouse; settings: NIH3T3, serum-free medium, 10 and 30 μM peptide, 12 h; N > 50 cells; Fig. 4
Method in brief: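 NIH3T3 cells stably expressing the photoactivable KFERQ-PA-mCherry1 reporter were photoactivated, then kept in serum-free medium to maximally activate CMA, with or without 10 or 30 μM test peptide for 12 h. Scrambled and unphosphorylated peptides served as controls. Nuclei were stained with DAPI. Fluorescent puncta per cell were counted in at least 50 cells. Results are mean + SEM; Student t test.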

[3] = system: major histocompatibility complex class II (MHCII) molecules; settings: cited from earlier work
MRL/lpr lupus-prone mice = settings: cited from earlier work
LAMP2A = assay: Lamp2a mRNA in purified B cells, qRT-PCR; type: in vivo, mouse; settings: B cells of MRL/lpr mice; Fig. S13
[4] = system: lysosomes isolated from mouse liver; assay: CMA in vitro: GAPDH binding and uptake by isolated lysosomes; type: biochemical
[5] = system: CTSD/cathepsin D and CTSL/cathepsin L; assay: Stability in artificial lysosomal fluid; type: in vitro ADME
LAMP1 = LAMP1 protein in purified B cells of treated mice, western immunoblotting; type: in vivo; settings: MRL/lpr mice, 100 μg P140/mouse/injection once or 6 times at daily intervals; Fig. 5F
Method in brief: (§1)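 MRL/lpr mice (10–13 wk old, 3 per group) received 100 μg test peptide per injection. Dosing was either once, with cells taken 5 d later, or 6 times at daily intervals, with cells taken 1 d after the last injection. Purified B cells were immunoblotted and band intensity was expressed relative to β-ACTA. Ratios were normalized to untreated MRL/lpr mice and given as mean of 3 mice + SD; at least 2 independent experiments.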

MRL/lpr mice splenocytes = assay: Intracellular localization in splenocytes after iv administration; type: in vivo, mouse; settings: 1 h after iv administration; Fig. S5
Method in brief: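 MRL/lpr mice (10–12 wk old) received 100 μg Alexa Fluor 488-labeled peptide intravenously. Splenocytes taken 1 h after injection were incubated for 30 min at 37°C in complete RPMI with 100 nM LysoTracker Red DND-99 or 500 nM MitoTracker Deep Red FM. After washing in the same medium, they were imaged immediately by confocal microscopy.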

[6] = system: chaperone-mediated autophagy (CMA) in NIH3T3 cells; assay: CMA activity, KFERQ-PS-Dendra reporter, high-content microscopy; type: cell-based, mouse; settings: 6 P140 concentrations, serum, starvation, paraquat 50 μM, > 700 cells, compared to an inactive P140 analog, Fig. S9
lupus patients = settings: phase II clinical trials; cited from earlier work
[7] = Stability in matrices of isolated lysosomes; type: in vitro ADME; settings: pH 4.2, 5.3, 7.2
Method in brief: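 Peptide stability was tested in artificial lysosomal fluid at pH 4.2, 5.3 and 7.2. The fluid was supplemented with CTSD plus CTSL or with matrix extracted from isolated lysosomes. Samples were analysed by analytical RP-HPLC at 220 nm using water + 0.1% TFA and acetonitrile + 0.08% TFA eluents. Degradation was judged from the remaining intact-peptide peak area at several time intervals.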

[8] = system: HSPA8/HSC70/HSP73 chaperone; settings: cited from earlier work
CTSD = CTSD protein in purified B cells of treated mice, western immunoblotting; type: in vivo; settings: MRL/lpr mice, 100 μg P140/mouse/injection once or 6 times at daily intervals; Fig. 5F
Method in brief: as §1

HSPA8 = HSPA8 (Bos taurus, UniProt P19120); assay: HSPA8 ATPase activity; type: biochemical; settings: HSPA8 500 nM without HSP40; 100 μM ATP; 3 h at 37°C; luminescence; 3 independent experiments; Fig. 1D
[9] = target: HSPA8 N-terminal fragment 1-386 (nucleotide binding domain) (human, UniProt P11142 1-386); assay: ELISA
[10] = administered intravenously to MRL/lpr mice

Chain of HSPA8 (P19120 whole entry, the tested form may be a part): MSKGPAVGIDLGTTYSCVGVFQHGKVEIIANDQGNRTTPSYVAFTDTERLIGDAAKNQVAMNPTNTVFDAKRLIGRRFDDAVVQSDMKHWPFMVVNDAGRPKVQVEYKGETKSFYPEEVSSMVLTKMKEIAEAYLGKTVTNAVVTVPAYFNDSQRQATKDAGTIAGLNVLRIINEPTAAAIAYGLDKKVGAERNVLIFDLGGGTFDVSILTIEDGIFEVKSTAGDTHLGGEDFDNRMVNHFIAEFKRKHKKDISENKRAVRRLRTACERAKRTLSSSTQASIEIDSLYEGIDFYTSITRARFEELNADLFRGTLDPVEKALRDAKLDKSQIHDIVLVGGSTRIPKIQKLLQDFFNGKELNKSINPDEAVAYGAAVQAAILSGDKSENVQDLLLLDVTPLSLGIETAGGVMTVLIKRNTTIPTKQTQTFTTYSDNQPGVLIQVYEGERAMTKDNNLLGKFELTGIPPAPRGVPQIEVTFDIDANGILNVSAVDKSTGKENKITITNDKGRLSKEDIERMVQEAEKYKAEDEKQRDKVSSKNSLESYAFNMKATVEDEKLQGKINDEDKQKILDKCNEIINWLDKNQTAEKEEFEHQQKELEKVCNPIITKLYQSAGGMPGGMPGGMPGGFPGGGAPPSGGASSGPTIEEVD
Chain of HSPA8 N-terminal fragment 1-386 (nucleotide binding domain) (P11142 1-386): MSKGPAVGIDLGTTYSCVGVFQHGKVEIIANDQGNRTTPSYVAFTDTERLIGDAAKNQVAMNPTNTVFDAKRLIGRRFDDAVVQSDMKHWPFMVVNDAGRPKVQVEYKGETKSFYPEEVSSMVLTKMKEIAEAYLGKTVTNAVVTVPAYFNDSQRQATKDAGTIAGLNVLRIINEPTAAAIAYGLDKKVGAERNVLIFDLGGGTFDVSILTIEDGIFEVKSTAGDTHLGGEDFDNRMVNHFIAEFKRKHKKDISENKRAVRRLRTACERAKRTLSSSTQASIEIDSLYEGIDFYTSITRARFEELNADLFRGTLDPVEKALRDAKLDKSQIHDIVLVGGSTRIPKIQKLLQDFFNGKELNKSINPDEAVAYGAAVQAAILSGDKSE

Molecule: 131–151: unphosphorylated (nonprotective) peptide 131–151 of SNRNP70/U1–70K (RIHMVYSKRSGKPRGYAFIEY; UniProt P08621 131-151, looked up, fragment) [reference compound]
- colocalization with early endosomal marker EEA1, ex vivo ([1]; 10 μM Alexa Fluor 488-labeled peptide, 15 min at 37°C, Fig. 3B, S6B, C): colocalization with EEA1 was hardly seen
- CMA activity, average number of fluorescent puncta per cell [2]: did not observe any changes in CMA activity

Molecule: RIHMVYSKRpSGKPRGYAFIEY [P140]
- binding to MHCII molecules [3]: binds both the HSPA8/HSC70/HSP73 chaperone and major histocompatibility complex class II (MHCII) molecules
- protective effect in lupus-prone mice (MRL/lpr lupus-prone mice; MRL/lpr mice): displays protective properties
- MHCII expression (MRL/lpr lupus-prone mice; MRL/lpr mice, earlier work): decreases MHCII overexpression
- signs of systemic autoimmunity (proteinuria, vasculitis, dermatitis, anti-DNA antibody production) (MRL/lpr lupus-prone mice; MRL/lpr mice, earlier work): attenuates biological and clinical signs of systemic autoimmunity
- HSPA8 expression (MRL/lpr lupus-prone mice; [10]): decreases the HSPA8 overexpression observed in this murine strain
- autophagy markers SQSTM1/p62 and LC3-II (MRL/lpr lupus-prone mice; [10]): increases the accumulation of the autophagy markers SQSTM1/p62 (sequestosome 1) and LC3-II
- Lamp2a mRNA level (LAMP2A): lack of change at the mRNA level
- GAPDH associated with lysosomes, exogenous HSPA8 added ([4]; as above with exogenous HSPA8 in the incubation media, Fig. S10B): not even when exogenous HSPA8 was added
- uptake of GAPDH by lysosomes ([4]; difference of GAPDH with and without protease inhibitors, Fig. S10C, D): did not significantly modify binding or uptake of GAPDH by CMA
- GAPDH associated with lysosomes ([4]; lysosomes 75 μg protein pretreated with protease inhibitors, GAPDH 25 μg, 20 min at 37°C, pH 7.3, increasing peptide concentrations, immunoblot, Fig. S10A): did not modify the amount of GAPDH recovered in lysosomes
- binding of GAPDH to lysosomes ([4]; lysosomes without protease inhibitors, Fig. S10C, D): did not significantly modify binding or uptake of GAPDH by CMA
- entry pathway into B lymphocytes ([1]; B lymphocytes from 12-wk-old MRL/lpr mice, Alexa Fluor 488-labeled peptide 10 μM, 30 min at 37°C, confocal, Fig. 2A): endocytosed by a clathrin-dependent mechanism
- time for which the phosphoryl moiety was preserved ([5]; ALF, pH 4.2, 37°C, LC-MS, Fig. S8): about 2 h
- dependence of stability on pH ([5]; pH 5.3 and 7.2 compared to 4.2, medium not given): more stable at higher pH (5.3 and 7.2 compared to 4.2)
- LAMP1 expression in purified B cells (LAMP1): A similar trend was observed for LAMP1 expression
- localization by LysoTracker Red / MitoTracker Deep Red counterstaining (MRL/lpr mice splenocytes): accumulated into lysosomes
- CMA activity, average number of puncta per cell [6]: significantly diminish CMA activity in a peptide concentration-dependent manner
- protective effect in lupus patients (lupus patients): displays protective properties
- stability over pH in CMA+ lysosomal extracts [7]: remains stable on a large range of pH
- binding to HSPA8 [8]: readily binds to HSPA8
- CMA activity, average number of fluorescent puncta per cell [2]: clearly diminished the average number of puncta per cell in a dose-dependent manner
- CTSD expression in purified B cells (CTSD): highly significant reduction
- endogenous HSPA8 ATPase activity (HSPA8): effectively increase both the endogenous and HSP40-stimulated ATPase activities of HSPA8 in a peptide dose-dependent manner

B1: P140 peptide (SNRNP70/U1-70K 131-151, phosphoserine 140) (peptide)
peptide: RIHMVYSKR[pS]GKPRGYAFIEY
- binding result [9]: binds
